# Measured values published in ChEMBL document CHEMBL4145640, “De Novo Design, Synthesis, and Biological Evaluation of 3,4-Disubstituted Pyrrolidine Sulfonamides as Potent and Selective Glycine Transporter 1 Competitive Inhibitors” (J Med Chem, 2018).
# pKi: −log10 of the molar value.
# What was measured:
# Mus musculus = assay: Inhibition of L687,414-induced hyperactivity in mouse at 1 mg/kg, ip dosed before test; format: functional
# [1] = Stability in pH 7 buffer at 1 mg assessed as compound hydrolysis after several days at room temperature by LC/MS analysis; format: physicochemical
# [2] = Unbound intrinsic clearance in human liver microsomes at 0.5 uM incubated for 4 hrs by equilibrium dialysis and LC-MS/MS method; format: ADME, microsome
# [3] = Unbound intrinsic clearance in rat liver microsomes at 0.5 uM incubated for 4 hrs by equilibrium dialysis and LC-MS/MS method; format: ADME, microsome
# Salmonella typhimurium [4] = assay: Genotoxicity in Salmonella typhimurium TA98 assessed as induction of mutagenicity by measuring revertant colonies at 0.3 to 1000 ug/well incubated for 48 hrs in presence of liver S9 fraction by mini Ames test; format: toxicity, organism-based; conditions: salmonella enterica subsp. enterica serovar typhimurium, s9, 48 h
# Salmonella typhimurium [5] = assay: Genotoxicity in Salmonella typhimurium TA100 assessed as induction of mutagenicity by measuring revertant colonies at 0.3 to 1000 ug/well incubated for 48 hrs in presence of liver S9 fraction by mini Ames test; format: toxicity, organism-based; conditions: salmonella enterica subsp. enterica serovar typhimurium, s9, 48 h
# [6] = target: T1, Sodium- and chloride-dependent glycine transporter 1 (Homo sapiens, UniProt P48067); assay: Inhibition of [3H]N-Methyl-SSR504734 binding to human recombinant GlyT1c expressed in CHO cell membranes incubated for 1 hr by liquid scintillation spectrometry
# T1 sequence (P48067 whole entry): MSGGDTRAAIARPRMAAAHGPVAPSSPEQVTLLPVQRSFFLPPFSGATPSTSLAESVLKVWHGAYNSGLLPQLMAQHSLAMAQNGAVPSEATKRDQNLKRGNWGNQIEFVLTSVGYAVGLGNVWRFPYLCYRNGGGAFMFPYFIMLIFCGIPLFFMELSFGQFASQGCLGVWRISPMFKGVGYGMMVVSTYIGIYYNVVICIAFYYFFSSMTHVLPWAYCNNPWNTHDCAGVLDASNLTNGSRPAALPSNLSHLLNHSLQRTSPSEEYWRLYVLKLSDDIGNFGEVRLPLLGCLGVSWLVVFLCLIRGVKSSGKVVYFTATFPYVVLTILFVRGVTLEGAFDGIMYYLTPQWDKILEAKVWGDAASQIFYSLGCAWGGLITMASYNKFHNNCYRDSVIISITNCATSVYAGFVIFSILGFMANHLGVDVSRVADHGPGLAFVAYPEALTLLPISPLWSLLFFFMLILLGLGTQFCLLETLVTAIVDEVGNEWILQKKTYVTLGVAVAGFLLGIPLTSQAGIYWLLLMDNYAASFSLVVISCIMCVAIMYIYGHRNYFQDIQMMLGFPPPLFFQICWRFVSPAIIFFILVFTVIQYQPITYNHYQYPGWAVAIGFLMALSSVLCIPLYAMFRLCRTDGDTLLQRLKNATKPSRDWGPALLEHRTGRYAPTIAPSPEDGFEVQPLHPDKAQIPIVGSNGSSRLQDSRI
# MDR1 (P-gp) = assay: Efflux ratio in MDCK2-MDR1 cells at 1 uM incubated for 1 hr by LC-MS/MS method; format: ADME, cell-based, Canis lupus familiaris; conditions: dog, MDCK-MDR1
# Procedure, shortened: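 MDCK II cells transfected with MDR1 (human P-gp, lowered canine P-gp) seeded on transwell inserts at 300,000 cells/cm2, media changed day 2, assayed day 4 or 5. Dosed apical or basolateral at 1 µM final (1 mM DMSO stock, 0.1% DMSO) in HBSS + glucose, duplicate, 37 °C for 1 h. Receiver and donor sampled, LC-MS/MS with buspirone internal standard; Papp from ΔQ/Δt·1/(A·C0).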
# [7] = Ratio of free drug level in brain to plasma in rat; format: ADME; conditions: read-out: BPR
Stability [1],CL free [2] [mL/min/kg],CL free [3] [mL/min/kg],pKi [6],"efflux ratio at 1 h, 1 µM (MDR1 (P-gp))",Kp uu [7],SMILES,inhibition in vivo at 1 mg/kg (Mus musculus) [%],Activity (Salmonella typhimurium [4]),Activity (Salmonella typhimurium [5])
–,–,–,–,–,–,Cn1cnc(S(=O)(=O)N2C[C@H](Nc3ccc(F)c(OC(F)(F)F)c3)[C@@H](c3ccc(F)cc3)C2)c1,100,–,–
Stable,–,–,–,–,–,Cn1cnc(S(=O)(=O)N2C[C@H]([C@@H]3CCCO3)[C@@H](Nc3cccc(OC(F)(F)F)c3)C2)c1,–,–,–
–,250,950,6.70,0.9,–,Cn1cnc(S(=O)(=O)N2CC(Nc3ccccc3)C(c3ccccc3)C2)c1 (racemic),–,Non-Toxic,Non-Toxic
–,–,–,8.10,–,–,Cn1cnc(S(=O)(=O)N2CC(Nc3cccc(C(F)(F)F)c3)C(c3ccccc3)C2)c1 (racemic),–,Non-Toxic,Non-Toxic
–,–,–,–,–,–,Cn1cnc(S(=O)(=O)N2CC(Nc3cncc(C(F)(F)F)c3)C(c3ccc(F)cc3)C2)c1 (racemic),–,Non-Toxic,Non-Toxic
–,817,1980,7.74 to 7.77,0.9,0.6,Cc1cccc(NC2CN(S(=O)(=O)c3cn(C)cn3)CC2c2ccccc2)c1 (racemic),–,Non-Toxic,Non-Toxic
–,3380,5830,8.52,1.1,1.7,Cn1cnc(S(=O)(=O)N2CC(Nc3cccc(Cl)c3)C(c3ccc(F)cc3)C2)c1 (racemic),–,Non-Toxic,Non-Toxic
–,–,–,–,–,–,Cn1cnc(S(=O)(=O)N2CC(Nc3cccc(C(F)(F)F)c3)C(c3cccnc3)C2)c1 (racemic),–,Non-Toxic,Non-Toxic
–,1450,4430,7.38,1,–,Cn1cnc(S(=O)(=O)N2CC(Nc3cccc(Cl)c3)C(c3cccc(F)c3)C2)c1 (racemic),–,Non-Toxic,Non-Toxic
